Measured values published in ChEMBL document CHEMBL3763056, “O-alkylhydroxylamines as rationally-designed mechanism-based inhibitors of indoleamine 2,3-dioxygenase-1” (Eur J Med Chem, 2016).
The source made the active and inactive calls. No cut-off for these calls is given here.

Key:
[1] = target: T1, Indoleamine 2,3-dioxygenase 1 (Homo sapiens, UniProt P14902); assay: Inhibition of recombinant human IDO1 assessed as reduction in kynurenine production using L-tryptophan as substrate after 60 mins by microplate reader method
Target sequence in this assay (P14902 whole entry): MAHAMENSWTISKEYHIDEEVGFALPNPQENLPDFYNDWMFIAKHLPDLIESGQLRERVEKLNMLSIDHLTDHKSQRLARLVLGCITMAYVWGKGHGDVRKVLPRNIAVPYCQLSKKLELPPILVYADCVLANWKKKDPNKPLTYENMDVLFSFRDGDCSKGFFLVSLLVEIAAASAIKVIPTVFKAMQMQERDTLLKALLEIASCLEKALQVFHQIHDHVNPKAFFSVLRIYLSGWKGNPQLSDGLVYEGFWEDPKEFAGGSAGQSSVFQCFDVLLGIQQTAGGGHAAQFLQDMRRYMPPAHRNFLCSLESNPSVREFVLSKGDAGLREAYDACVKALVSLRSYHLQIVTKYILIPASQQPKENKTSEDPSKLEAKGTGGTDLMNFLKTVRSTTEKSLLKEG

[2] = target: T2, Catalase (Homo sapiens, UniProt P04040); assay: Inhibition of catalase (unknown origin) using hydrogen peroxide as substrate
T2 sequence (P04040 whole entry): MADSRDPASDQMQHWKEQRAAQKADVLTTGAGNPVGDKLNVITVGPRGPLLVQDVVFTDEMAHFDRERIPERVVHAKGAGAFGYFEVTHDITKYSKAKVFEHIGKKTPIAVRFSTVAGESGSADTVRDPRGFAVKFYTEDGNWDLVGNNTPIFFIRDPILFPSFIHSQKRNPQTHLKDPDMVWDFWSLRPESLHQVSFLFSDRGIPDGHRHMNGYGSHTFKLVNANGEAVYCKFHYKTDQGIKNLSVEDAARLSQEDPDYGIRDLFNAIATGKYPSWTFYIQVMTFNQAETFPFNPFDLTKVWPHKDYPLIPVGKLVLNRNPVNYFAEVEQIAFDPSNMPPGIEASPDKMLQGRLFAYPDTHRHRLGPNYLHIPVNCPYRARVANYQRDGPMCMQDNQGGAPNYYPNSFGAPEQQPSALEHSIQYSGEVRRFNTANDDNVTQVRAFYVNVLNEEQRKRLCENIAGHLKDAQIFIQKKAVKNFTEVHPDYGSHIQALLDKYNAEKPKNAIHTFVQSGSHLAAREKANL

[3] = test system: HeLa; assay: Cytotoxicity against human HeLa cells assessed as cell viability upto 100 uM by sulforhodamine B assay; format: cell-based
Method in brief: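 HeLa cells seeded at 10,000/well in DMEM + 10% FBS, IDO1 induced 24 h with IFNγ (100 ng/mL final), then compound serial dilutions in medium with 100 μM Trp for 24 h at 37 °C. Cells fixed with TCA 1 h at 4 °C, stained with 0.4% SRB 15 min, dye solubilized in 10 mM Tris; absorbance at 570 nm.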

[4] = target: Cytochrome P450 3A4 (Homo sapiens, UniProt P08684); assay: Inhibition of CYP3A4 (unknown origin); format: ADME
[5] = target: T1, Indoleamine 2,3-dioxygenase 1; assay: Inhibition of IFN gamma induced human IDO1 in HeLa cells assessed as reduction in kynurenine production treated with 3-fold serial dilution beginning at 100 uM after 24 hrs by microtiter plate reader; format: cell-based
Method in brief: (§1)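 HeLa cells seeded 10,000/well in DMEM + 10% FBS + 1% pen-strep; IDO1 induced with IFNγ (100 ng/mL final) for 24 h. Media discarded, wells rinsed, compound serial dilutions added in DMEM + 10% FBS with Trp adjusted to 100 μM. 24 h at 37 °C. TCA stop and fixation 1 h at 4 °C. Supernatant heated at 65 °C for 15 min, mixed with Ehrlich's reagent, read at 490 nm.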
Target sequence in this assay (P14902 whole entry): as the sequence (P14902 whole entry) above

[6] = target: T1, Indoleamine 2,3-dioxygenase 1; assay: Inhibition of recombinant human IDO1 assessed as reduction in kynurenine production using L-tryptophan as substrate after 60 mins by Michaelis-Menton plot analysis
Method in brief: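 Purified recombinant human IDO1 (~27 nM) in 50 mM potassium phosphate pH 6.5 with 40 mM ascorbate, 400 μg/ml catalase and 20 μM methylene blue. For IC50, L-Trp at 100 μM (Km 80 μM). For Ki, inhibitor dilutions matrixed with L-Trp dilutions. 60 min at 37 °C, TCA stop, 65 °C for 15 min, Ehrlich's reagent, A490.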
Target sequence in this assay (P14902 whole entry): as the sequence (P14902 whole entry) above

[7] = target: T1, Indoleamine 2,3-dioxygenase 1; assay: Inhibition of doxycycline-induced human IDO1 expressed in Trex cells assessed as reduction in kynurenine production treated with 5-fold serial dilution beginning at 400 uM after 24 hrs by microtiter plate reader; format: cell-based
Method in brief: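 T-Rex cells carrying tet-regulated human IDO1 cDNA seeded 10,000/well in DMEM + 10% FBS + 1% pen-strep; IDO1 induced with media containing 20 ng/mL doxycycline for 24 h. Media replaced by compound serial dilutions in DMEM + 10% FBS, Trp 100 μM. 24 h at 37 °C. TCA fixation, supernatant heated at 65 °C, Ehrlich's reagent, A490. Single run.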
Target sequence in this assay (P14902 whole entry): as the sequence (P14902 whole entry) above

[8] = target: T1, Indoleamine 2,3-dioxygenase 1; conditions: 110 to 990 nM
Target sequence in this assay (P14902 whole entry, looked up): as the sequence (P14902 whole entry) above

[9] = target: T1, Indoleamine 2,3-dioxygenase 1; assay: Inhibition of IFN gamma induced human IDO1 in HeLa cells assessed as reduction in kynurenine production treated with 5-fold serial dilution beginning at 400 uM after 24 hrs by microtiter plate reader; format: cell-based; method in brief: as §1
Target sequence in this assay (P14902 whole entry): as the sequence (P14902 whole entry) above

Cytochrome P450 3A4, sequence (P08684 whole entry): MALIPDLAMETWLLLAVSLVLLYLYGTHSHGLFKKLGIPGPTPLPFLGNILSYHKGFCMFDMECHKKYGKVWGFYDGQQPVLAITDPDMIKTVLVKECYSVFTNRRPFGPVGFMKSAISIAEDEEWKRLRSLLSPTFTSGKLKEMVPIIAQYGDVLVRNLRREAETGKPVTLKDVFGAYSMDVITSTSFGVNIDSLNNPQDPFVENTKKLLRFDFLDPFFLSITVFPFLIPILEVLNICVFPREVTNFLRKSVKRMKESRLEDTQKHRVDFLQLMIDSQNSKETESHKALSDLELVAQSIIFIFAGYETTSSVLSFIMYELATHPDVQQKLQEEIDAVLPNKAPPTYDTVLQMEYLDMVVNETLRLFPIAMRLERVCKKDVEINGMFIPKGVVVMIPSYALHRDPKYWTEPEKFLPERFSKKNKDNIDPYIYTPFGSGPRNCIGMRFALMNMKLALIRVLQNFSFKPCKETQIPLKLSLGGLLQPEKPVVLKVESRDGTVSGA

Row | IC50 [1] [µM] | SMILES | also measured
1 | 0.63 | NOCc1ccc(Cl)cc1Cl | 
2 | 0.45 | NOCc1cccc(Cl)c1Cl | 
3 | 9.5 | COc1cccc(CON)c1 | 
4 | 6 | ONCc1ccccc1 | 
5 | 3.4 | NOCc1cc(F)cc(F)c1 | 
6 | 1.6 | NOCc1ccccc1Br | 
7 | 2.5 | NOCc1ccccc1C(F)(F)F | 
8 | 1.1 | NOCc1ccc(C(F)(F)F)cc1F | 
9 | 26 | NOC1CCc2ccccc21 (stereo unspecified) | 
10 | 5.2 | NOC(c1ccccc1)C1CC1 (stereo unspecified) | 
11 | 1 | NOCc1cccc(F)c1 | 
12 | 2.4 | NOCc1ccc(F)cc1C(F)(F)F | 
13 | 0.63 | NOCc1ccccc1Cl | 
14 | 0.98 | NOCc1ccc(F)cc1 | 
15 | 19 | NOCc1ccccc1O | 
16 | 2.7 | NOCc1ccc([N+](=O)[O-])cc1 | 
17 | 12 | NOCc1ccc(-c2ccccc2)cc1 | 
18 | 1.4 | NOCc1ccccc1F | 
19 | 10 | NOC1Cc2ccccc2C1 | 

More lines, now with the values behind:

Row | SMILES | IC50 [1] [µM] | also measured
20 | NOCc1ccc(I)cc1Cl | 0.73 | 
21 | Cc1cccc(CON)c1 | 2.7 | 
22 | NOCc1ccc(Cl)cc1 | 1.3 | 
23 | NOCc1cc(C(F)(F)F)cc(C(F)(F)F)c1 | 4.6 | 
24 | NNc1ccccc1 [PHENYLHYDRAZINE] | 0.23 | 
25 | NOCc1ccc(Cl)c(C(F)(F)F)c1 | 0.49 | 
26 | NNCc1ccccc1 [BENZYLHYDRAZINE] | 71 | 
27 | NOCc1ccccc1 | 0.81 | 
28 | NOCc1ccc(C(F)(F)F)cc1 | 8.9 | 
29 | NOCc1ccccc1I | 0.57 | 
30 | NOCc1cccc(C(F)(F)F)c1 | 0.41 | 
31 | NOCc1ccc(O)cc1 | 61 | 
32 | Cl.NOCc1cccc(Cl)c1 | 0.3 | IC50 [2]: > 100 µM; Activity [3]: Non-toxic; IC50 [4]: 15 µM; IC50 [5]: 0.134 µM; Ki [6]: 0.154 µM; IC50 [7]: 0.077 µM; inhibition [8]: Active; IC50 [9]: 0.114 µM
33 | O=C(NO)c1ccccc1 [BENZOHYDROXAMATE] | 16 | 
34 | NOCc1cc(Br)cc(Br)c1 | 4.2 | 
35 | NOCCCc1ccccc1 | 82 | 

Row | SMILES | IC50 [1] [µM] | also measured
36 | NOCc1cc(C(F)(F)F)ccc1F | 0.57 | 
37 | NOCc1cccc(I)c1 | 0.34 | 
38 | COc1ccc(OC)c(CON)c1 | 1.7 | 
39 | COc1cccc(CON)c1O | 55 | 
40 | NOCc1ccc(Cl)c(Cl)c1 | 2.1 | 
41 | NOCc1ccc(Br)cc1 | 1.6 | 
42 | NOCc1ccc(F)cc1F | 1.4 | 
43 | ONc1ccccc1 | 9.2 | 
44 | COc1ccc(CON)cc1 | 24 | 
45 | NOCc1cccc(Br)c1 | 0.32 | 
46 | NOCc1cc(Cl)cc(Cl)c1 | 0.9 | 
47 | NOC/C=C/c1ccccc1 | 7.1 | 
48 | COc1ccccc1CON | 5.4 | 
49 | Cl.NOCc1ccc(I)cc1 | 0.22 | IC50 [2]: > 100 µM; Activity [3]: Non-toxic; IC50 [4]: 7.2 µM; Ki [6]: 0.164 µM; IC50 [7]: 0.18 µM; inhibition [8]: Active; IC50 [9]: 0.082 µM
50 | NOC1CCCc2ccccc21 (stereo unspecified) | 10 | 
51 | CC(C)c1ccc(CON)cc1 | 15 | 
